Measurements reported in PubChem BioAssay.
Results filed as inconclusive are left out.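 How the source made its calls, unless noted: active means RAM network inhibition above 8.4% in each of two replicates, 3 SD over the compound average; inconclusive means above 8.4% inhibition in only one replicate; inactive means 8.4% inhibition or less in each replicate.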

How the values were obtained:
[1] = OD615 S. cerevisiae growth inhibition, permissive medium, pilot counter-assay, permissive growth control for S. cerevisiae lifespan shortening project (AID 705;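 active means growth inhibition above 25% in both replicates, a cutoff set 3 SD above the mean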); settings: OD615, 24 h, at 10 µM, active compounds read high
Summary of the method: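 Test system: Saccharomyces cerevisiae strain carrying genetically modified DeaD replicative-lifespan system; buffer or medium: SC raffinose/galactose permissive medium; dosing: one dose 10 µM, DMSO 0.25% final; times: 24 h exposure, 30 °C; measured by: OD at 615 nm; read-out basis: growth inhibition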

[2] = Restrictive medium S. cerevisiae growth inhibition, OD615, pilot screen of yeast lifespan reduction project, restrictive growth control (AID 706;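 active means growth inhibition above a set limit, 3 SD over mean compound inhibition, in both replicates, cut at about 43% in these data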;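 further: modified DeaD lifespan yeast strain shifted to restrictive glucose medium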); settings: OD615, 48 h, at 10 µM, active compounds read high
Summary of the method: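 material = engineered S. cerevisiae DeaD strain | buffer or medium = glucose-based CSMM-D restrictive medium | dosing = one concentration, 10 µM final, 0.25% DMSO | schedule = 4 h pre-growth plus 48 h compound exposure, 30 °C | detection = OD615 absorbance reading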

[3] = viability gain of MRP-1-high H69AR cells under doxorubicin, pilot screen, MRP-1 activator project, CellTiter-Glo, duplicate (AID 807;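 active means viability increase at or above a cutoff of the median across tested compounds plus 3 SD, cut at about 8.5% in these data, passing the limit was not always enough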;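 further: compound pretreatment 18-22 h then 72 h combined with doxorubicin; 0% = doxorubicin alone and 100% = vehicle without doxorubicin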); settings: H69AR viability with doxorubicin, CellTiter-Glo luminescence; at 10 µM; active compounds read high
[4] = growth suppression of beta-catenin knockout HCT116, pilot screen, human colon tumor cells (AID 823;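 active means cell viability at or below a set limit in both duplicate runs, the limit being the all-compound median minus 4 SD, cut at about 23% in these data, passing the limit was not always enough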;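 further: 0% = wells killed by 20 µM Hyamine and 100% = untreated DMSO cell wells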); settings: CellTiter-Glo, 60 h, at 10 µM, active compounds read low
[5] = growth suppression of PTEN-deleted HCT116, pilot screen, cell-based, HCT116 clonal line, CellTiter-Glo (AID 824;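 active means viability at or below 27.92% in each of two runs, the all-compound median minus 4 SD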;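 further: 0% = 20 µM Hyamine control and 100% = vehicle cell control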); settings: 60 h, at 10 µM, active compounds read low
[6] = inhibitors of the yeast RAM network, pilot screen, dse1pr::URA3 reporter, 5-FOA selection (AID 869;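 active means inhibition over a set limit, the all-compound mean plus 3 SD, in both replicate runs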;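 further: 0% = DMSO wells with no growth and 100% = 10 µM 1-NA-PP1 with full growth; RAM network block rescues cells from 5-FOA so hits raise OD615 growth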); settings: S. cerevisiae dse1pr::URA3 5-FOA growth, OD615, 2 d; at 10 µM; active compounds read high; strain carries analog-sensitive mutant Cbk1 kinase
[7] = RAM signaling pathway blockade in yeast – S. cerevisiae, Pdr1DBD-CYC8 efflux-inhibited sensitized strain, primary screen (AID 1298);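 further: 0% = DMSO untreated cells without growth and 100% = 10 µM 1-NA-PP1 full growth; higher means more yeast growth rescued from 5-FOA killing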; settings: S. cerevisiae cbk1-as DSE1-URA3 strain, 5-FOA growth OD615, 2 d; at 50 µM; active compounds read high

O=c1c2c3c(sc2nc2n1CCCCC2)CCCC3
inactive: growth inhibition [1] -12.6% | growth inhibition [2] -15.5% | viability increase [3] -1.02% | viability [4] 90.4% | viability [5] 85.6% | inhibition [6] 0.635% | RAM network inhibition [7] 0.62%

Cc1oc(-c2cccc(Cl)c2)nc1CN1CCCC(C(=O)NC(C)c2ccc3c(c2)OCCO3)C1 (stereo not drawn)
inactive: growth inhibition [1] -7.17% | growth inhibition [2] -16.3% | viability increase [3] -4.74% | viability [4] 33.7% | viability [5] 37.5% | inhibition [6] 2.46% | RAM network inhibition [7] 5.6%

COc1ccc(-n2c(Cc3cc(=O)[nH]c(=O)[nH]3)nnc2SCc2ccccc2)cc1
inactive: growth inhibition [1] 6.28% | growth inhibition [2] -3.2% | viability increase [3] -0.7% | viability [4] 108% | viability [5] 103% | inhibition [6] 0.455% | RAM network inhibition [7] 3.82%

COc1cc2c(cc1OC)C1=C(C#N)CC/C(=N\S(=O)(=O)c3ccccc3)N1CC2
inactive: growth inhibition [1] -11.1% | growth inhibition [2] -3.91% | viability increase [3] -4.28% | viability [4] 97.8% | viability [5] 87.8% | inhibition [6] 1.25% | RAM network inhibition [7] 2.61%

CC1CCN(C(=O)CSc2nnc(Cc3cccn3C)n2-c2ccc(F)cc2)CC1
inactive: growth inhibition [1] -5.51% | growth inhibition [2] 10.6% | viability increase [3] -0.49% | viability [4] 88.7% | viability [5] 92% | inhibition [6] 1.79% | RAM network inhibition [7] 2.35%

CCOC(=O)C(C)Sc1nnc(Cc2cc(=O)[nH]c(=O)[nH]2)n1-c1ccc(OCC)cc1 (stereo not drawn)
inactive: growth inhibition [1] 2.12% | growth inhibition [2] -6.84% | viability increase [3] -0.85% | viability [4] 109% | viability [5] 101% | inhibition [6] 0.75% | RAM network inhibition [7] 2.89%

COc1cccc(C(=O)NCc2cn3ccsc3n2)c1
inactive: growth inhibition [1] -16.9% | growth inhibition [2] 4.09% | viability increase [3] -1.05% | viability [4] 110% | viability [5] 92.4% | inhibition [6] 2.06% | RAM network inhibition [7] 3.48%

COc1ccc(Nc2oc(COc3ccccc3F)nc2C#N)cc1
inactive: growth inhibition [1] -10.6% | growth inhibition [2] 11.6% | viability increase [3] -7.35% | viability [4] 51.3% | viability [5] 53.3% | inhibition [6] 2.25% | RAM network inhibition [7] 3.24%

O=C(Cn1nc(Cc2cccnc2)c2ccccc2c1=O)NCC1COc2ccccc2O1 (stereo not drawn)
inactive: growth inhibition [1] 3.08% | growth inhibition [2] -0.92% | viability increase [3] -1.71% | viability [4] 90.5% | viability [5] 95.3% | inhibition [6] 1.99% | RAM network inhibition [7] 0.96%

CSc1oc(-c2ccc(F)cc2)nc1S(=O)(=O)c1ccc(F)cc1
inactive: growth inhibition [1] -2.23% | growth inhibition [2] -6.25% | viability increase [3] -1.96% | viability [4] 85.1% | viability [5] 79.6% | inhibition [6] 1.59% | RAM network inhibition [7] 4.1%

O=C(c1cccc(C(=O)N2CCN(c3ccccc3F)CC2)c1)N1CCN(c2ccccc2F)CC1
inactive: growth inhibition [1] -6.5% | growth inhibition [2] -6.43% | viability increase [3] -2.61% | viability [4] 56.8% | viability [5] 54.9% | inhibition [6] 3.28% | RAM network inhibition [7] 4.24%

CN1CCCN(Cc2ccccc2C(F)(F)F)CC1
inactive: growth inhibition [1] 1.78% | growth inhibition [2] 1.52% | viability increase [3] -1.78% | viability [4] 97.6% | viability [5] 98.1% | inhibition [6] 1.25% | RAM network inhibition [7] 1.53%

O=C(c1oc(=O)c2ccccc2c1-c1ccccc1)N1CCC(O)CC1
inactive: growth inhibition [1] -2.27% | growth inhibition [2] -0.17% | viability increase [3] -2.96% | viability [4] 97.6% | viability [5] 91.6% | inhibition [6] 1.25% | RAM network inhibition [7] 1.92%

Cc1cccc(-n2c(Cc3cc(=O)[nH]c(=O)[nH]3)nnc2SC(C)C)c1
inactive: growth inhibition [1] -8.09% | growth inhibition [2] -1.15% | viability increase [3] -1.84% | viability [4] 101% | viability [5] 97.7% | inhibition [6] 1.72% | RAM network inhibition [7] 3.87%

COc1ccc(C2N(c3cccc(Cl)c3)C(=O)C3CCCN32)cc1 (stereo not drawn)
inactive: growth inhibition [1] 6.5% | growth inhibition [2] 6.72% | viability increase [3] -2.85% | viability [4] 102% | viability [5] 98.1% | inhibition [6] 0.115% | RAM network inhibition [7] -1.65%

CCOC(=O)N1CCN(C(=O)CS(=O)Cc2nc(-c3cccc(C)c3)oc2C)CC1 (stereo not drawn)
inactive: growth inhibition [1] -10.5% | growth inhibition [2] -16.8% | viability increase [3] -1.34% | viability [4] 104% | viability [5] 100% | inhibition [6] 1.69% | RAM network inhibition [7] 1.11%

CC(=O)Nc1ccc(S(=O)(=O)c2ccc(N)cc2)cc1N
inactive: growth inhibition [1] -3.35% | growth inhibition [2] 2.46% | viability increase [3] -1.15% | viability [4] 104% | viability [5] 98.8% | inhibition [6] 2.1% | RAM network inhibition [7] 3.91%

O=C(COC(=O)C1CCCO1)Nc1cccc(C(F)(F)F)c1 (stereo not drawn)
inactive: growth inhibition [1] -22.8% | growth inhibition [2] -15.9% | viability increase [3] 0% | viability [4] 91.8% | viability [5] 94.5% | inhibition [6] 1.63% | RAM network inhibition [7] 2.45%

O=C(NCc1cccs1)c1cnc2sccn2c1=O
inactive: growth inhibition [1] -9.93% | growth inhibition [2] 18% | viability increase [3] 0.04% | viability [4] 99.3% | viability [5] 89.9% | inhibition [6] 1.6% | RAM network inhibition [7] 0.36%

Cc1onc(-c2ccccc2)c1C(=O)N1CCN(C/C=C/c2ccccc2)CC1
inactive: growth inhibition [1] -2.69% | growth inhibition [2] 5.24% | viability increase [3] -5.02% | viability [4] 78.9% | viability [5] 75.6% | inhibition [6] 2.72% | RAM network inhibition [7] 3.92%

Cc1ccc(CNC(=O)CN(C)S(=O)(=O)c2cccc3cccnc23)cc1
inactive: growth inhibition [1] -2.75% | growth inhibition [2] 6.15% | viability increase [3] -1.21% | viability [4] 99.4% | viability [5] 92.9% | inhibition [6] 2.25% | RAM network inhibition [7] -1.33%

Cn1c(CSc2nc3ccc(Br)cc3[nH]2)nc2ccccc21
inactive: growth inhibition [1] -3.63% | growth inhibition [2] 12.1% | viability increase [3] 1.66% | viability [4] 90.8% | viability [5] 85.2% | inhibition [6] 1.4% | RAM network inhibition [7] 9.55%

OCCNc1nc(Nc2ccccc2)nc(Nc2ccccc2)n1
inactive: growth inhibition [1] 14% | growth inhibition [2] 4.96% | viability increase [3] -1.23% | viability [4] 95.8% | viability [5] 94% | inhibition [6] -0.245% | RAM network inhibition [7] -1.3%

O=C(C1CCCN(S(=O)(=O)c2cccc3cccnc23)C1)N1CCN(c2ccccc2F)CC1 (stereo not drawn)
inactive: growth inhibition [1] -5.55% | growth inhibition [2] 7.3% | viability increase [3] -0.18% | viability [4] 73.2% | viability [5] 76.5% | inhibition [6] -0.265% | RAM network inhibition [7] 2.98%
